These results are taken from ChEMBL document CHEMBL1781898, “Orally active achiral N-hydroxyformamide inhibitors of ADAM-TS4 (aggrecanase-1) and ADAM-TS5 (aggrecanase-2) for the treatment of osteoarthritis” (Bioorg Med Chem Lett, 2011).

Structures are written as SMILES. pIC50: −log10 of the molar value.

Data set [1] has as its target T1, A disintegrin and metalloproteinase with thrombospondin motifs 4 (Homo sapiens, UniProt O75173).
T1 sequence (O75173 whole entry): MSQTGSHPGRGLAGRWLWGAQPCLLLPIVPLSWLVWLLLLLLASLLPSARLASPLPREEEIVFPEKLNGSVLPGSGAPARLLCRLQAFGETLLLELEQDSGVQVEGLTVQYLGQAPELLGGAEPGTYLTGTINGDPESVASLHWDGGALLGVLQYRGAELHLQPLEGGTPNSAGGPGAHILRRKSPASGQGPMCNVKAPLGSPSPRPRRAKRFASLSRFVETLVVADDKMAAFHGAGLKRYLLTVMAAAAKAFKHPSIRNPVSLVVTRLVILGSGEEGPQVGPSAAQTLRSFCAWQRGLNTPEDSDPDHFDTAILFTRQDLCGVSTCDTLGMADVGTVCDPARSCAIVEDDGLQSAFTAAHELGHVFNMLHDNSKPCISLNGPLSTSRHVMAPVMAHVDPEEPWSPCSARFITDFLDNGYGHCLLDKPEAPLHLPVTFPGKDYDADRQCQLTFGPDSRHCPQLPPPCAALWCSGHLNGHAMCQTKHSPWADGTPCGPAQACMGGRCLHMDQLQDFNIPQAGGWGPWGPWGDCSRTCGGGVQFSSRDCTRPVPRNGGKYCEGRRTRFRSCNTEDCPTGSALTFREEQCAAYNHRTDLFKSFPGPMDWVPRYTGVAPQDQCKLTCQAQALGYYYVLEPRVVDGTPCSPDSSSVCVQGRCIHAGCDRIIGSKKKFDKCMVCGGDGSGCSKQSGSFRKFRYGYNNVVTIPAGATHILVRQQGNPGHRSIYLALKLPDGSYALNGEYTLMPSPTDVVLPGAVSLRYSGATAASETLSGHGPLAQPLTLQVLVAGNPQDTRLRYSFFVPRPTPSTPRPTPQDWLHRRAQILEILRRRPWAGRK
The experiment in a line: Inhibition of ADAMTS-4 assessed as substrate cleavage after 16 hrs by fluorescence assay. The method in brief: (§1)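 Enzyme inhibition IC50s derived from at least six measurements, standard errors normally <5% within an assay; a standard compound run to keep assay-to-assay variability within twofold.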

Data set [2] addresses T2, A disintegrin and metalloproteinase with thrombospondin motifs 5 (Homo sapiens, UniProt Q9UNA0).
T2 sequence (Q9UNA0 whole entry): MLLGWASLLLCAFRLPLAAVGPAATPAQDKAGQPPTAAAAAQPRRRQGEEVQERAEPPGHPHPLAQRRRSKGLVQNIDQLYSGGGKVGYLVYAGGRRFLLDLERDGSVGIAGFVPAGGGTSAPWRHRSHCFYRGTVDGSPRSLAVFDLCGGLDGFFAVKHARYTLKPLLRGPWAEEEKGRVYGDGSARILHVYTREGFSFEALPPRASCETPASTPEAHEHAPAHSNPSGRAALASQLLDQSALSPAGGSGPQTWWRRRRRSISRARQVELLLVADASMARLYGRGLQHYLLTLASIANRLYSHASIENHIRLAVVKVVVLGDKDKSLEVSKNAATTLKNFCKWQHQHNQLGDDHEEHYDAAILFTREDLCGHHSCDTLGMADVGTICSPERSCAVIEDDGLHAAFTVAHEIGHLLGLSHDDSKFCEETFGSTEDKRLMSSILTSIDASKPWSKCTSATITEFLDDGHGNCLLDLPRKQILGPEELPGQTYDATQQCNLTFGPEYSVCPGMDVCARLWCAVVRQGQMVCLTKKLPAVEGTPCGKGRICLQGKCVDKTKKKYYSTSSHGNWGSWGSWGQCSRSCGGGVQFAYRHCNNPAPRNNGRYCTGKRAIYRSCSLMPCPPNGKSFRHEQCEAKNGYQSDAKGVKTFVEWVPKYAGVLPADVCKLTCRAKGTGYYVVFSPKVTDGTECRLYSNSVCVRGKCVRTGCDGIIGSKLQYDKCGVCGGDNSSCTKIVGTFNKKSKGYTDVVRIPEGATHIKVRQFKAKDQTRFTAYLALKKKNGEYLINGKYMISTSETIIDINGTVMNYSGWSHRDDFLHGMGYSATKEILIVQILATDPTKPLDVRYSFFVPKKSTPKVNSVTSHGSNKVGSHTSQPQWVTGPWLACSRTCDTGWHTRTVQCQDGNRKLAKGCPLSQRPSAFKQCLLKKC
The experiment in a line: Inhibition of ADAMTS-5 assessed as substrate cleavage after 16 hrs by fluorescence assay. The method in brief:
as §1

Another data set addresses Collagenase 3 (Homo sapiens, UniProt P45452). The experiment in a line: Inhibition of recombinant human MMP-13 assessed as substrate cleavage after 20 hrs by fluorescence assay. The gist of the method: as §1
The target of data set [3] is Matrix metalloproteinase-14 (Homo sapiens, UniProt P50281). The experiment in a line: Inhibition of recombinant human MMP-14 assessed as substrate cleavage after 20 hrs by fluorescence assay. The method in brief:
as §1

The target in another data set is T3, Interstitial collagenase (Homo sapiens, UniProt P03956).
T3 sequence (P03956 whole entry): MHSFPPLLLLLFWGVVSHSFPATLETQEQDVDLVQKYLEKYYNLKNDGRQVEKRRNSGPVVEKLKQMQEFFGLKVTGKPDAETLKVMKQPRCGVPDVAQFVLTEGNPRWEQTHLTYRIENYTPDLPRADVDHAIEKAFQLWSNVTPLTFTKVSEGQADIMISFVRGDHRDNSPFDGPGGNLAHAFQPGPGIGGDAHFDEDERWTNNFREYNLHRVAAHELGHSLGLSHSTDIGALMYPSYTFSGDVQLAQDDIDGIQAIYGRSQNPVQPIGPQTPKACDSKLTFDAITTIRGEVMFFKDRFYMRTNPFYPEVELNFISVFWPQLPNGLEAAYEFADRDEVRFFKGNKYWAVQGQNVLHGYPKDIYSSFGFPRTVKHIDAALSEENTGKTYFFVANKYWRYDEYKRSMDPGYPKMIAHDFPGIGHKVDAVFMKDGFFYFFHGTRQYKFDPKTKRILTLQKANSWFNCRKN
Briefly: Inhibition of recombinant human MMP-1 assessed as substrate cleavage after 20 hrs by fluorescence assay. The gist of the method:
as §1

In data set [4] the target is 72 kDa type IV collagenase (Homo sapiens, UniProt P08253). Briefly: Inhibition of recombinant human MMP-2 assessed as substrate cleavage after 20 hrs by fluorescence assay. The gist of the method:
as §1

Data set [5] addresses Matrix metalloproteinase-9 (Homo sapiens, UniProt P14780). The experiment in a line: Inhibition of recombinant human MMP-9 assessed as substrate cleavage after 20 hrs by fluorescence assay. The gist of the method:
as §1

The nature of data set [6]: Intrinsic clearance in human liver microsomes. It counts as ADME, Microsome. The method in brief: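 Human liver microsome metabolism; intrinsic clearance expressed as μL/min/mg, reported as mean of eight separate experiments.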
On the technique in general: Liver microsomes are vesicles of endoplasmic reticulum, rich in cytochrome P450 enzymes.

Matrix metalloproteinase-9, sequence (P14780 whole entry): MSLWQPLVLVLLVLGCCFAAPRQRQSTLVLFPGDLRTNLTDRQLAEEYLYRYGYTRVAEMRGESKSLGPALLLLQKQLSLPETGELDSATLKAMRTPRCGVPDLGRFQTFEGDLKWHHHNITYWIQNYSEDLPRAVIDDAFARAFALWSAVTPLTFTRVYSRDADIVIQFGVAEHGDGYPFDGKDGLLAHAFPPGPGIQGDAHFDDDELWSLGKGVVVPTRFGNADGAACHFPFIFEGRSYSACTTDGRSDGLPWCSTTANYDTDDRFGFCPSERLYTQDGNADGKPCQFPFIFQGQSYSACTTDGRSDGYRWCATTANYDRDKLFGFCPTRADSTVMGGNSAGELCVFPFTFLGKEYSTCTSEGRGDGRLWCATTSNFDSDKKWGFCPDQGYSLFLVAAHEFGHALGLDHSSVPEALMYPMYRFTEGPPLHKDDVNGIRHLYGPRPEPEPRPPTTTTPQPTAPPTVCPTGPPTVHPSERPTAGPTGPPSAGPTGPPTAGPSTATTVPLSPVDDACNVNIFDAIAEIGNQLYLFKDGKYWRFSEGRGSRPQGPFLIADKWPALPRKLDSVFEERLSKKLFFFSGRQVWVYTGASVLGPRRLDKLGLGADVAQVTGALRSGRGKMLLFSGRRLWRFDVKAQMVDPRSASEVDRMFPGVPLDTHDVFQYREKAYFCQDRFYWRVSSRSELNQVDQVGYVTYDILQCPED
72 kDa type IV collagenase, sequence (P08253 whole entry): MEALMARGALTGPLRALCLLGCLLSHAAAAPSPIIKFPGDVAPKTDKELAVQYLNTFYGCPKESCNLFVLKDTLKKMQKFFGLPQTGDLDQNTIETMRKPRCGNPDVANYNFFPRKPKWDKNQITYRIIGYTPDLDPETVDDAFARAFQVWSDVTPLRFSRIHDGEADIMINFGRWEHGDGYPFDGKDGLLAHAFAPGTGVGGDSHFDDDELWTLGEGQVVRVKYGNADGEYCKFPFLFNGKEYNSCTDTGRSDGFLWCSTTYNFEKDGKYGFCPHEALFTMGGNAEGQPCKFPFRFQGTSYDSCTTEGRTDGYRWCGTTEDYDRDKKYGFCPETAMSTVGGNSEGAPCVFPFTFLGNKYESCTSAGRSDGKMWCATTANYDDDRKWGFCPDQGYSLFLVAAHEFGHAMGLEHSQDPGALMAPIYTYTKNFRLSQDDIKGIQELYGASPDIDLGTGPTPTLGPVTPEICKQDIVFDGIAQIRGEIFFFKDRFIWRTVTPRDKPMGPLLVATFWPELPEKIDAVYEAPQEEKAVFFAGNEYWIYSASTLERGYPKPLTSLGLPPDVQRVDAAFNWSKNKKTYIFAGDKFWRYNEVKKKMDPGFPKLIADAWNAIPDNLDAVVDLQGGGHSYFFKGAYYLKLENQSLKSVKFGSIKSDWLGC

In general, pIC50 refers to the negative decadic logarithm of the IC50, by convention in mol/L. As for `Cc1cc(C)c(CCC2CCN(S(=O)(=O)CC3(N(O)C=O)CCOCC3)CC2)cn1`, the negative logarithm of the IC50 (pIC50) in data set [1] is 6.89; in data set [2], 5.85; on Collagenase 3 it was < 5.00; in data set [3] it was < 5.00; on Interstitial collagenase, < 5.00; in data set [4], 5.12. For the same compound, in data set [5], the negative-log IC50 (pIC50) is 5.05.
With `Cc1cc(Cl)ccc1CCC1CCN(S(=O)(=O)CC2(N(O)C=O)CCN(C(=O)C3CCC3)CC2)CC1`, the values for the negative logarithm of the IC50 (pIC50) in data set [1] and in data set [2] were 8.92 and 7.70, respectively.
Broadly, the microsomal CLint is a measure of how fast metabolising enzymes remove a compound, apart from limits set by blood flow. Low values mean greater metabolic stability, high ones faster metabolism. As for `CS(=O)(=O)c1ccc(CCC2CCN(S(=O)(=O)CC3(N(O)C=O)CCOCC3)CC2)c(C2CC2)c1`, the pIC50 in data set [1] is 8.85; in data set [2], 6.02; at Collagenase 3, < 5.00; in data set [3], < 5.00; on Interstitial collagenase, < 5.00; in data set [4], < 5.00. Also, the pIC50 in data set [5] was < 5.00. The compound also registered a microsomal CLint in data set [6] of 3.7 µL/min/mg.
Regarding `Cc1cc(Cl)ccc1CCC1CCN(S(=O)(=O)CC2(N(O)C=O)CCOCC2)CC1`, the pIC50 in data set [1] is 8.57; in data set [2], 7.19; on Collagenase 3, 6.11; in data set [3], < 5.00; at Interstitial collagenase it was < 5.00; in data set [4], 5.85. For the same compound, the negative logarithm of the IC50 (pIC50) in data set [5] is 5.92.
Regarding `Cc1cc(F)ccc1CCC1CCN(S(=O)(=O)CC2(N(O)C=O)CCN(C(=O)C3CCC3)CC2)CC1`, the values for the negative-log IC50 (pIC50) in data set [1] and in data set [2] were 8.72 and 7.96, respectively.
For `Cc1cc(C(F)(F)F)ccc1CCC1CCN(S(=O)(=O)CC2(N(O)C=O)CCN(C(=O)C3CCC3)CC2)CC1`, in that order: 8.92 and 7.10.
Turning to `Cc1noc(C)c1CCC1CCN(S(=O)(=O)CC2(N(O)C=O)CCC2)CC1`, the pIC50 in data set [1] was 7.29; in data set [2], 5.82; at Collagenase 3 it was < 5.00; in data set [3], < 5.00; on Interstitial collagenase, < 5.00; in data set [4], < 5.00. For the same compound, the negative logarithm of the IC50 (pIC50) in data set [5] was < 5.00. The microsomal CLint in data set [6] stood at 3.3 µL/min/mg.
For `O=CN(O)C1(CS(=O)(=O)N2CCC(CCc3ccccc3)CC2)CCOCC1`, the pIC50 was 6.33 in data set [1]; 5.77 in data set [2]; 6.59 at Collagenase 3; 5.92 in data set [3]; < 5.00 on Interstitial collagenase; 6.82 in data set [4]. The negative-log IC50 (pIC50) in data set [5] was 6.17. In addition, the microsomal CLint in data set [6] was determined as 8.8 µL/min/mg.
`O=CN(O)C1(CS(=O)(=O)N2CCC(CCc3ccc(F)cc3C(F)(F)F)CC2)CCN(C(=O)C2CCC2)CC1`: the pIC50 was 8.06 in data set [1] and 7.21 in data set [2].
In the same order, the values of `Cc1ccccc1CCC1CCN(S(=O)(=O)CC2(N(O)C=O)CCN(C(=O)C3CCC3)CC2)CC1` are 8.39 and 7.89.
Regarding `Cc1noc(C)c1CCC1CCN(S(=O)(=O)CC2(N(O)C=O)CCCC2)CC1`, the pIC50 was 7.28 in data set [1]; 5.72 in data set [2]; < 5.00 at Collagenase 3; < 5.00 in data set [3]; < 5.00 at Interstitial collagenase; < 5.00 in data set [4]. In data set [5], the pIC50 is < 5.00.
Regarding `Cc1cnc(C)c(CCC2CCN(S(=O)(=O)CC3(N(O)C=O)CCOCC3)CC2)c1`, the negative-log IC50 (pIC50) in data set [1] is 6.42; in data set [2], 5.28; at Collagenase 3 it was 5.08; in data set [3], < 5.00; on Interstitial collagenase, < 5.00; in data set [4] it was < 5.00. In data set [5], the negative logarithm of the IC50 (pIC50) was < 5.00.
Consider `Cc1noc(C)c1CCC1CCN(S(=O)(=O)CC2(N(O)C=O)CCCCC2)CC1`, for which the pIC50 in data set [1] is 7.70; in data set [2], 6.07; at Collagenase 3 it was < 5.39; in data set [3], < 5.12; on Interstitial collagenase, < 5.00; in data set [4], < 5.00. Further, the pIC50 in data set [5] is < 5.00.
